Compound activity (PubChem)
PAFAH2 FP inh – PAFAH2 (human) inhibition | actives 0.99% (n = 340,000) | AID 492956 | Q99487 | recombinant PAFAH2, FP-rhodamine activity probe, fluorescence polarization | inhibition, % at 3.39 µM;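 active = inhibition above the mean over all tested compounds plus 3 SD, cut at about 30% in these data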;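 also: inhibitors block probe labeling of enzyme so polarization drops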
HTRA1 inh – inhibitors of human serine peptidase HTRA1; Q92743; recombinant HTRA1, FP-rhodamine activity-based probe, fluorescence polarization; inhibition, % at 5.96 µM; actives 0.5% (n = 340,000); AID 504803; in the data active = inhibition above about 36%
PAFAH1B2 inh – PAFAH1B2 (human) inhibition. P68402. recombinant PAFAH1B2, FP-rhodamine activity probe, fluorescence polarization. inhibition, % at 3.39 µM. actives 1.2% (n = 340,000);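 active = inhibition above the mean of all tested compounds plus 3 SD, cut at about 24% in these data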
pPAFAH inh – inhibitors of human plasma PAF acetylhydrolase (pPAFAH) | Q13093 | recombinant pPAFAH, FP-rhodamine probe fluorescence polarization | inhibition, % at 3.39 µM | actives 1.5% (n = 330,000) | AID 463082;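 active = inhibition above the mean inhibition across the screen plus 3 SD, cut at about 25% in these data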;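 also: inhibitors block binding of the rhodamine activity-based probe so polarization drops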
Target sequence (Q13093 whole entry, looked up): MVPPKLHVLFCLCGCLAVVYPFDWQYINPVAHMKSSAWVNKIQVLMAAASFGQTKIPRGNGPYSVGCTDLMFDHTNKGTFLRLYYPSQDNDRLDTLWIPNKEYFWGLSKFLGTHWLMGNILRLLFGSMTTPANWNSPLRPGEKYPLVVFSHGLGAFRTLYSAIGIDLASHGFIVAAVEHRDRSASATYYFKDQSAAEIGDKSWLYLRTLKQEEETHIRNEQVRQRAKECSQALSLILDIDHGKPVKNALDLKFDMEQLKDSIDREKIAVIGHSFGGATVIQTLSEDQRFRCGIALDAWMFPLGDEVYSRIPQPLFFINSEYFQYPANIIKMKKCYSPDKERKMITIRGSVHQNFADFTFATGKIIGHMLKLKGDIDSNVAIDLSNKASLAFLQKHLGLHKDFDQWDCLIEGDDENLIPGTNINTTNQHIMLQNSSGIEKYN
PAFAH1B3 inh – PAFAH1B3 (human) inhibition. Q15102. recombinant PAFAH1B3, FP-rhodamine probe, fluorescence polarization. inhibition, % at 3.39 µM. actives 0.28% (n = 340,000). AID 492972;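 active = inhibition above the screen-wide average of all tested compounds plus 3 SD, cut at about 25% in these data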
ABHD4 inh – inhibitors of mouse ABHD4; purified mABHD4, FP-Rh probe fluorescence polarization; actives 0.54% (n = 370,000); inhibition, % at 8.92 µM; Q8VD66;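 active = inhibition exceeding the mean over every tested compound plus 3 SD, cut at about 30% in these data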
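System: mouse ABHD4 enzyme, wild type / Medium: HEPES pH 7.0, NaCl, Pluronic buffer / Reagent: FP-Rh activity-based fluorescent probe / Control set: S159A mutant high control, sample median low control / Detection: fluorescence polarization with parallel and perpendicular emission, 525/598 nm / Schedule: 45 min + 60 min at 25 °C / Compound dosing: 8.92 µM, single dose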
A number is an active result; i = inactive; nt = no result shown. The list is not random: actives were taken first. Their share in the collection is about 2.8%.

SMILES	PAFAH2 FP inh	HTRA1 inh	PAFAH1B2 inh	pPAFAH inh	PAFAH1B3 inh	ABHD4 inh
COc1ccc(NC(=O)c2cc3c(Cl)nc4ccccc4c3s2)cc1OC	i	i	i	27.1	i	i
COc1ccc(NC(=O)CN(C)C(=O)c2ccccc2CCc2ccccc2)cc1	i	i	i	i	i	i
C#CCNC(=O)C[C@H]1C[C@@]2(C(=O)OC)C(=C[C@H](C3CCCC3)O[C@@H]2C)N(Cc2cccc3ccccc23)C1=O	nt	nt	nt	nt	nt	i
O=C(/C=C/c1ccco1)N(c1ccccn1)c1ccccn1	i	i	i	33	i	i
CCN(CC)C(=O)[C@H]1CC(CC(=O)NC/C=C(\C)CCC=C(C)C)C(=O)N2CCc3c([nH]c4ccc(OC)cc34)[C@]12C (some centres not stated)	i	i	i	26	i	i
COc1ccc(NS(=O)(=O)c2ccc3oc(Nc4ccc5c(c4)OCCO5)nc3c2)cc1	i	i	i	26	i	i
Cc1ccccc1S(=O)(=O)N1[C@@H](c2ccc(Br)cc2)C(C(=O)O)=CC[C@H]1c1ccc(Cl)cc1	i	i	84	i	i	i
CCCCOCCCNC(=O)C[C@H]1C[C@@]2(C(=O)OC)C(=C[C@H](C(C)C)O[C@@H]2C2CC2)N(Cc2ccccc2)C1=O	nt	nt	nt	nt	nt	i
Cc1cc(CSCc2ccc(Cl)cc2)no1	i	i	27.4	i	i	i
Cc1cccc(OCC(=O)Nc2nnc(S(=O)(=O)N3CCCCC3)s2)c1	i	i	i	i	i	i
NC(=O)Nc1ccc(Oc2c(F)c(F)c(F)c(F)c2F)cc1	i	i	i	29	i	i
COc1cccc(OCC(C)CN2CCC(C(O)(c3ccccc3)c3ccccc3)CC2)c1 (configuration not stated)	nt	nt	nt	nt	nt	i
Cn1cccc1/C=N/N1CCN(Cc2ccccc2)CC1	i	i	i	i	i	i
COCCCN1C(=O)[C@H](CC(=O)N2CCN(C(=O)c3ccco3)CC2)[C@]2(C(=O)OC)CCCCC=C12	nt	nt	nt	nt	nt	i
COC(=O)c1sccc1NC(=O)CC1C(=O)NCCN1C(=O)Nc1ccc(OCc2ccccc2)cc1 (configuration not stated)	i	i	61	i	i	i
CC(C)NC(=O)NC(=O)COC(=O)c1ccc(S(=O)(=O)Nc2ccccc2)cc1	i	i	i	25	i	i
COc1cc(/C=N/n2cnnc2)ccc1OCCSc1ccc(C)cc1	i	i	24	i	i	i
CC(C)(N[C@@H](Cc1c[nH]c2ccccc12)C(=O)NCC(c1ccccc1)c1ccccc1)C(=O)NC1CCCCC1	nt	nt	nt	nt	nt	i
CNc1nc(NCc2ccccc2)c2ccccc2n1	i	i	i	i	i	i
COC(=O)c1c(C(=O)OC)c(C)n(Cc2ccco2)c1C	i	i	i	i	i	i
COc1ccc(NS(=O)(=O)c2cccc(NC(=O)c3ccccn3)c2)cc1	i	i	i	26	i	i
Cc1ccc(S(=O)(=O)N2CCN(C(=O)CSc3ccc(F)cc3)CC2)cc1	i	i	26.2	i	i	i
NC(=O)C1=CN([C@@H]2O[C@H](COP(=O)(O)OP(=O)(O)OC[C@H]3O[C@@H](n4cnc5c(N)ncnc54)[C@H](O)[C@@H]3O)[C@@H](O)[C@H]2O)C=CC1	nt	nt	nt	nt	nt	i
C[C@H]1COc2c3ccccc3nn21	nt	nt	nt	nt	nt	i
COc1ccc(OC)c(S(=O)(=O)N2CCCC(C(=O)N3CCN(Cc4ccccc4)CC3)C2)c1 (configuration not stated)	nt	nt	nt	nt	nt	i
SMILES	PAFAH2 FP inh	HTRA1 inh	PAFAH1B2 inh	pPAFAH inh	PAFAH1B3 inh	ABHD4 inh
Cc1ccc(NC(=O)C2CCCN(S(=O)(=O)c3cccc4nonc34)C2)cc1 (configuration not stated)	i	i	i	i	i	i
COc1ccc2nc(C)cc(N/N=C/c3ccccc3)c2c1	i	i	i	i	i	nt
COc1ccc(N2Cc3ccc(C(=O)N/N=C\c4ccc(O)cc4O)cc3C2)cc1	nt	nt	nt	39	nt	nt
O=S(=O)(NCCCc1ccccc1)c1ccc(Cl)cc1	i	i	26.1	i	i	i
Cc1ccc(NC(C)c2cc(Cl)ccc2O)cc1 (configuration not stated)	i	i	28	i	i	i
N#C/C(=C\c1cccnc1)C(=O)Nc1ccccc1[N+](=O)[O-]	i	i	i	26.5	i	i
CCCCn1cnc2c(=O)[nH]ccc21	nt	nt	nt	nt	nt	i
CCCCC(CC)CNS(=O)(=O)c1ccc2c(c1)CCN2C(=O)CCC(=O)O (configuration not stated)	i	i	i	32	i	i
O=C1N[C@@H](Cc2c[nH]c3ccccc23)COC(=O)[C@@H](Cc2ccc(F)cc2)C/C=C\C[C@H]1CC(=O)N(CCO)Cc1ccccc1	i	i	i	28.5	i	i
Cc1noc(C)c1COc1ccccc1C(=O)NC(C)c1ccc(Cl)cc1 (configuration not stated)	i	i	32.2	i	i	i
Cc1ccc(-n2c(-c3ccc(Cl)cc3)n[nH]c2=S)c(C)c1	i	i	29	i	i	i
Cc1noc(C)c1COc1ccccc1C(=O)NC(C)CCc1ccccc1 (configuration not stated)	i	i	i	nt	i	i
O=C(O)c1ccccc1N/N=C/C1=C(N2CCOCC2)C(=C\c2ccccc2)/CC1	i	i	i	i	i	i
O=C(CSc1nc2ccccc2o1)c1cc2ccccc2oc1=O	i	i	i	25.6	i	i
COC(=O)Cc1c([C@H](C)[C@@H](OC)c2ccccc2Br)nnn1Cc1ccccc1	nt	nt	nt	nt	nt	i
CCOC(=O)C1Nc2ccc(C)cc2C2C=CCC12 (configuration not stated)	i	i	i	i	i	i
Cc1ccc(N(C(=O)Cn2nnc3ccccc32)C(C(=O)NCc2ccccc2)c2ccccn2)cc1 (configuration not stated)	i	i	26.1	i	i	i
O=C(CSc1ccc(Cl)cc1)NNC(=O)c1cccnc1	i	i	28	i	i	i
O=C1NC(=S)SC1=Cc1ccccc1Cl	i	i	i	nt	i	i
CCc1nnn2c1Cn1c3ccccc3c(=O)n1[C@@H](C(C)C)C2	nt	nt	nt	nt	nt	i
C=CCN(C)CC#CCCCCl	nt	nt	nt	nt	nt	i
CCOC(=O)c1c(C)n(-c2ccc(C)cc2)c2ccc(OCC(O)CNCCCO)cc12 (configuration not stated)	i	i	i	i	i	i
CCCOc1ccccc1OCC(=O)N1CCN(S(=O)(=O)c2ccc(Cl)cc2)CC1	i	i	24.9	i	i	i
O=C(Cn1nc(Cc2cccnc2)c2ccccc2c1=O)Nc1ccccc1F	i	i	i	25	i	i
CSCCC(NS(=O)(=O)c1ccc2ccccc2c1)C(=O)O (configuration not stated)	i	i	i	i	i	i
COc1ccc(C2=NN(c3nc(-c4ccc(CNC(C)=O)cc4)cs3)C(c3ccco3)C2)cc1 (configuration not stated)	i	i	i	25	i	i
O=C(O)c1cccc(COc2ccc3c(c2)CCC3)c1	i	i	48	i	i	i
COc1ccc(CNC(=O)COC(=O)c2n[nH]c3ccccc23)cc1	i	i	i	i	i	i
